The values below come from ChEMBL document CHEMBL1130107, “Discovery of CGS 27023A, a non-peptidic, potent, and orally active stromelysin inhibitor that blocks cartilage degradation in rabbits” (J Med Chem, 1997).

Each structure is given as a SMILES string. pKi: −log10 of the molar value.

In one assay the target is T1, Stromelysin-1 (Homo sapiens, UniProt P08254). The experiment in a line: Inhibition activity against recombinant human stromelysin (Matrix metalloprotease-3).
T1 sequence (P08254 whole entry): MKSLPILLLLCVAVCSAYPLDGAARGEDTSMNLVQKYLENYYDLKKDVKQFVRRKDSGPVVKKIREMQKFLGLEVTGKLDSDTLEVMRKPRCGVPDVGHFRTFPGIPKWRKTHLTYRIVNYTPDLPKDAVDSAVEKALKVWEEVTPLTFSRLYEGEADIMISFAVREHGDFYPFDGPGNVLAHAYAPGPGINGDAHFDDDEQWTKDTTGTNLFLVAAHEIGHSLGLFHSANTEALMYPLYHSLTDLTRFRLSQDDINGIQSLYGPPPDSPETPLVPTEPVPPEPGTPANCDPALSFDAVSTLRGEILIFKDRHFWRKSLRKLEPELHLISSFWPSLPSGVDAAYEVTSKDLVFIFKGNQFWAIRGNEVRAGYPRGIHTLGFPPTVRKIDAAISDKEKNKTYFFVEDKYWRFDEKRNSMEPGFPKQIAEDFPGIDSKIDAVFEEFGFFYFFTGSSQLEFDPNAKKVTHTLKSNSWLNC
As to `CC(C)CN(CC(=O)NO)S(=O)(=O)c1ccc(N(C)C)cc1`, the pKi (usually −log10 of the Ki, conventionally taken in molar units) is 5.36.
With `COc1ccc(S(=O)(=O)N(Cc2ccccc2)C(C(=O)NO)C(C)C)cc1` (stereo not drawn), the negative logarithm of the Ki (pKi) is 7.04.
Regarding `COc1ccc(S(=O)(=O)N(Cc2ccccc2)[C@H](C)C(=O)NO)cc1`, the pKi was 7.44.
For the molecule `COc1ccc(S(=O)(=O)N(Cc2ccccc2)[C@@H](C)C(=O)NO)cc1`, the negative logarithm of the Ki (pKi) is 6.85.
Same read-out and setting: for `COc1ccc(S(=O)(=O)N(CC(=O)NO)CC2CCCCC2)cc1` the value was 7.21.
Consider `COc1ccc(S(=O)(=O)N(Cc2ccccc2)C(Cc2ccccc2)C(=O)NO)cc1` (stereo not drawn), for which the negative-log Ki (pKi) was 7.15.
On the same count and under the same terms, the same measure for `COc1ccc(S(=O)(=O)N(Cc2ccccc2)C(C)C(=O)NO)cc1` (stereo not drawn): 7.07.
On the same count and under the same terms, for `COc1ccc(CN(CC(=O)NO)S(=O)(=O)c2ccc(OC)cc2)cc1` the value was 6.98.
Still for that read-out and setting: for `COc1ccc(S(=O)(=O)N(CC(=O)NO)Cc2ccccc2)cc1` the value was 7.15; for `COc1ccc(S(=O)(=O)NCC(=O)NO)cc1`, 5.36; for `COc1ccc(S(=O)(=O)N(Cc2ccccc2)[C@H](CC(C)C)C(=O)NO)cc1`, 7.64.
Take `COc1ccc(S(=O)(=O)N(Cc2ccccc2)[C@H](Cc2ccccc2)C(=O)NO)cc1`: the pKi was 7.54.
On the same count and under the same terms, for `COc1ccc(S(=O)(=O)N(Cc2ccccc2)[C@@H](C(=O)NO)C(C)C)cc1` the value was 7.47; for `COc1ccc(S(=O)(=O)N(CC(=O)NO)Cc2ccc3ccccc3n2)cc1`, 6.87; for `COc1ccc(S(=O)(=O)N(CCC(C)C)CC(=O)NO)cc1`, 7.03.

For the next assay, the target named is T1, Stromelysin-1. The experiment in a line: Inhibition activity against recombinant human stromelysin (Matrix metalloprotease-3) (Inactive). An outline of the steps:
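Substance P (0.5 mM) cleaved by recombinant human stromelysin (8 μg, 2 units) for 30 min at 37 °C with test compound diluted from 10 mM stock into assay buffer. Reaction stopped with 10 mM EDTA. Substance P 7-11 fragment quantified by RP-8 HPLC. IC50 versus inhibitor-free control, mean of two independent measurements. Ki derived from mean IC50 by Waley's method.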
In the case of `CC(C)CN(CC(=O)NO)S(=O)(=O)c1ccc([N+](=O)[O-])cc1`, the Ki entry was “Not Active”.
As to `CC(C)CN(CC(=O)NO)S(=O)(=O)c1ccc(S(C)(=O)=O)cc1`, the Ki result is “Not Active”.
The same measure, in the same setting: for `CC(C)CN(CC(=O)NO)S(=O)(=O)c1ccc(C(C)(C)C)cc1` the value was “Not Active”.
